Test results as given in ChEMBL document CHEMBL1149200, “Toxic effects of natural piperine and its derivatives on epimastigotes and amastigotes of Trypanosoma cruzi” (Bioorg Med Chem Lett, 2004).

Tests used:
[1] = tested on: Trypanosoma cruzi; test: In vitro growth inhibition of epimastigotes of Trypanosoma cruzi; type: functional, organism-based
In short: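 Y-strain epimastigotes were grown in axenic culture and proliferation was measured. Compounds came from 10 mg mL-1 DMSO stocks, diluted 1:2 serially in medium to final levels of 0.76–25, each in triplicate. IC50 was derived by linear regression.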

[2] = tested on: Trypanosoma cruzi; test: In vitro growth inhibition of amastigotes of Trypanosoma cruzi; type: functional, organism-based
In short: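 Intracellular amastigotes, Y-strain, in in vitro infected murine peritoneal macrophages. Compounds were held as 10 mg mL-1 DMSO stocks and serially diluted in medium before use. Read-out was the reduction in intracellular amastigote number. IC50 was obtained by linear regression.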

Row | Compound | IC50 [1] [µM] | IC50 [2] [µM]
1 | O=C(/C=C/C=C/c1ccc2c(c1)OCO2)OC1CCCCC1 | > 83.3 | –
2 | O=C(CCCCc1ccc2c(c1)OCO2)N1CCCCC1 [TETRAHYDROPIPERINE] | 19.4 | 11.5
3 | CN1CCN(C(=O)/C=C/C=C/c2ccc3c(c2)OCO3)CC1 | > 83.3 | –
4 | O=C(/C=C/C=C/c1ccc2c(c1)OCO2)N1CCOCC1 | 56.1 | 5.71
5 | CC(C)N(C(=O)/C=C/C=C/c1ccc2c(c1)OCO2)C(C)C | 14.8 | 7.77
6 | O=C(/C=C/C=C/c1ccc2c(c1)OCO2)NCc1ccccc1 | > 81.4 | –
7 | O=C(Cn1ccnc1[N+](=O)[O-])NCc1ccccc1 [BENZNIDAZOLE] | – | 2.58
8 | COc1ccc(CCNC(=O)/C=C/C=C/c2ccc3c(c2)OCO3)cc1OC | > 65.6 | –
9 | C(/C=C/c1ccc2c(c1)OCO2)=C\CN1CCCCC1 | 17.5 | 9.63
10 | O=C(/C=C/C=C/C=C/c1ccc2c(c1)OCO2)N1CCCCC1 | 10.7 | 7.4
11 | O=C(/C=C/c1ccc2c(c1)OCO2)N1CCCCC1 [ILEPCIMIDE] | > 96.5 | –
12 | O=C(/C=C/c1ccc2c(c1)OCO2)N1CCOCC1 | > 95.8 | –
13 | O=C(O)/C=C/C=C/c1ccc2c(c1)OCO2 [PIPERIC ACID] | > 115 | –
